Source: PubChem BioAssay
The list is not random: actives were taken first. Their share in the collection is about 1.8%.
LYP act: activators of human LYP (PTPN22) phosphatase; Q9Y2R2; recombinant LYP, DiFMUP fluorescence; 0 = plate median, 100 = signal doubled; activation, % at 2 µM; actives 0.11% (n = 96,000); AID 697;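 active = activation at 2 µM above a set limit, the mean plus 5 SD, cut at about 37% in these data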
PLK1 inh: PLK1 (human) kinase inhibition; recombinant PLK1 kinase, TR-FRET peptide phosphorylation; inhibition, % at 10 µM; actives 0.53% (n = 97,000); P53350;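 active = inhibition of 50% or more in the single-concentration screen; inactive = inhibition below 50%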;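 also: 0% = DMSO max control and 100% = H-89 dihydrochloride min control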
Target sequence (P53350 whole entry, looked up): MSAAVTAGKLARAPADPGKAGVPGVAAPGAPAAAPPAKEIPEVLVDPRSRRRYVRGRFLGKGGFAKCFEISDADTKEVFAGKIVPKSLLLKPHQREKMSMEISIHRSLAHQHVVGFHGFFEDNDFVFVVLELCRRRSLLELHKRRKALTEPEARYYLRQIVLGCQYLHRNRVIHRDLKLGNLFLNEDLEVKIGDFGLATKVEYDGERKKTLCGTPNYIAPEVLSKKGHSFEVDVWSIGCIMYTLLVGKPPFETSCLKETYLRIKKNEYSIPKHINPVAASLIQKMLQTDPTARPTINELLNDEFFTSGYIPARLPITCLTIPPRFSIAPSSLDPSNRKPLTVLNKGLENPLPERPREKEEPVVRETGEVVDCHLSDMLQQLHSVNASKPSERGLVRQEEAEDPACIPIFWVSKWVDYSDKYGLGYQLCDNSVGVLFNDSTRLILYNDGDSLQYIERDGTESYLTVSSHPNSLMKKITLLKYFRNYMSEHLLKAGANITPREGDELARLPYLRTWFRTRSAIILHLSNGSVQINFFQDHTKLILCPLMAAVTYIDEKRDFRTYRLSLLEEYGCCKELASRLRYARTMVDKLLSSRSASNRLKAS
EphB4 antag: blocks human EphB4 binding to ephrin-B2 | P54760 | EphB4 LBD / TNYL-RAW-Alexa532 peptide, fluorescence polarization | inhibition, % at 7 µM | actives 0.15% (n = 97,000) | AID 720;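 active = inhibition above the screen-wide mean inhibition plus 3 SD, cut at about 15% in these data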;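 also: 0% = DMSO wells and 100% = excess unlabeled TNYL-RAW peptide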
Plk1 PBD FP: inhibitors of human Plk1 polo box domain binding | inhibition, %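 (tested at about 20 µM)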 | P53350 | AID 693 | actives 0.13% (n = 97,000) | Plk1 PBD phosphopeptide binding, fluorescence polarization; in the data active = inhibition above about 34%, passing the limit was not always enough
LYP inh 2: blocks human PTPN22 phosphatase activity; AID 640; recombinant LYP catalytic domain, DiFMUP fluorescence; Q9Y2R2; inhibition, % at 2 µM; actives 0.21% (n = 96,000);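 active = inhibition at 2 µM at or above a set limit, the screen mean plus 3 SD, cut at about 24% in these data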;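 also: 0% = DMSO with enzyme and 100% = enzyme fully blocked by orthovanadate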
HIV Rev-RRE inh: HIV Rev-RRE protein-RNA interaction inhibition; P05866; Rev peptide-RRE RNA binding, FRET; inhibition, % at 8 µM; actives 0.79% (n = 97,000); AID 704;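 active = inhibition above the screen-wide mean plus 3 SD, cut at about 35% in these data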;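 also: 0% = median DMSO wells and 100% = median Neomycin B control wells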
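Probe or stimulus: fluorescein-Rev peptide as binding partner; assay system: Cy5-tagged RRE RNA duplex with fluorescein-tagged Rev peptide; timing: 5 min compound–RNA preincubation, then 15 min with peptide, 25 °C; medium: HEPES pH 7.5 buffer with KCl, MgCl2, NaCl and EDTA; signal: fluorescein-to-Cy5 FRET, 480 nm excitation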
Numbers without * were called inactive; [ ] = another dose, or the depositor's remark.

Screening Cn1c(CSCc2ccccc2Cl)nnc1SCC(=O)Nc1nccs1 returned LYP act 1, PLK1 inh 65*, EphB4 antag 5, Plk1 PBD FP -21, LYP inh 2 -4 and HIV Rev-RRE inh 9.
`N=C1C(c2nc3ccccc3c(=O)[nH]2)=C(O)CN1c1ccccc1` gave LYP act 5, PLK1 inh -14, EphB4 antag -2, Plk1 PBD FP 5, LYP inh 2 -4 and HIV Rev-RRE inh 2.
For Cc1cc(C)n2nc3nc4c(cc3c2n1)CCCC4 the results were LYP act 3, PLK1 inh -8, EphB4 antag 3, Plk1 PBD FP 18, LYP inh 2 -4 and HIV Rev-RRE inh 76*.
`CN1CC=C2C(C#N)=C(N)C(C#N)(C#N)C(c3ccsc3)C2C1` (stereo not drawn) gave LYP act 8, PLK1 inh 3, EphB4 antag -3, Plk1 PBD FP -19, LYP inh 2 -8 and HIV Rev-RRE inh 56*.
O=S1(=O)CCN2C=Nc3sc4c(c3C2=N1)CCCC4 was read as LYP act 2, PLK1 inh -10, EphB4 antag -12, Plk1 PBD FP 11, LYP inh 2 -3 and HIV Rev-RRE inh 1.
For CC(C)OC(=O)c1c2nc3ccccc3nc2n2c1[nH]c(=O)c1ccccc12 the results were LYP act -14, PLK1 inh -19, EphB4 antag 0, Plk1 PBD FP -34, LYP inh 2 13 and HIV Rev-RRE inh 69*.
`Nc1c(C(=O)Nc2ccccc2F)sc2nc(Cc3ccccc3)cc(C(F)(F)F)c12` gave LYP act -3, PLK1 inh -27, EphB4 antag -3, Plk1 PBD FP -6, LYP inh 2 2 and HIV Rev-RRE inh 82*[fluorescence artefact?].
COCCCNc1ncnc2c1[nH]c1ccccc12 was read as LYP act -31, PLK1 inh -16, EphB4 antag 3, Plk1 PBD FP -4, LYP inh 2 34* and HIV Rev-RRE inh 4.
`O=C(COC(=O)Cc1cccs1)Nc1ccccc1` gave LYP act 7, PLK1 inh -21, EphB4 antag 0, Plk1 PBD FP 11, LYP inh 2 -8 and HIV Rev-RRE inh 6.
`Cc1cc(C(=O)CSc2nnc(Nc3ccccc3F)s2)c(C)n1CC1CCCO1` (stereo not drawn) gave LYP act -4, PLK1 inh -3, EphB4 antag 15*, Plk1 PBD FP 11, LYP inh 2 1 and HIV Rev-RRE inh 3.
Screening Oc1c(C=Nc2cccc3cccnc23)sc2ccccc12 returned LYP act -4, PLK1 inh -240, EphB4 antag 6, Plk1 PBD FP -130, LYP inh 2 4 and HIV Rev-RRE inh 133*[fluorescence artefact?].
COc1ccc(OC)c(NC(=O)Cc2coc3cc(C)cc(C)c23)c1 was read as LYP act 16, PLK1 inh -6, EphB4 antag 1, Plk1 PBD FP 14, LYP inh 2 -18 and HIV Rev-RRE inh 8.
`Cc1ccc2nc(-c3ccc(NC(=O)C4CCCO4)cc3)[nH]c2c1` (stereo not drawn) gave LYP act 7, PLK1 inh -7, EphB4 antag 3, Plk1 PBD FP -2, LYP inh 2 -9 and HIV Rev-RRE inh 3.
Screening CCN(CC)CCNc1ncnc2c1[nH]c1ccc(OC)cc12 returned LYP act -1, PLK1 inh 6, EphB4 antag 0, Plk1 PBD FP 9, LYP inh 2 -2 and HIV Rev-RRE inh -1.
For O=C(CCC(=O)N1CCOCC1)Nc1nnc(C2CCCCC2)s1 the results were LYP act 2, PLK1 inh -1, EphB4 antag -5, Plk1 PBD FP 18, LYP inh 2 -1 and HIV Rev-RRE inh 10.
For CSc1nn(CCc2ccncc2)c(=S)s1 the results were LYP act 8, PLK1 inh -8, EphB4 antag 0, Plk1 PBD FP 6, LYP inh 2 -8 and HIV Rev-RRE inh 1.
For CC(Oc1ccc(Cl)cc1Cl)c1nc(-c2ccc(NC(=O)c3ccccn3)cc2)no1 (stereo not drawn) the results were LYP act 0, PLK1 inh -8, EphB4 antag -6, Plk1 PBD FP -22, LYP inh 2 -3 and HIV Rev-RRE inh -1.
Screening COc1ccc(N=CC2=C(Nc3ccc(OC)cc3)c3c(C)nn(-c4ccccn4)c3CC2)cc1 returned LYP act -10, PLK1 inh -2, EphB4 antag 25*, Plk1 PBD FP 3, LYP inh 2 11 and HIV Rev-RRE inh 87*[fluorescence artefact?].
`Cc1noc(/C=C/c2ccc(-c3ccccc3Cl)o2)c1[N+](=O)[O-]` gave LYP act 3, PLK1 inh -13, EphB4 antag -3, Plk1 PBD FP -157, LYP inh 2 -6 and HIV Rev-RRE inh 103*[fluorescence artefact?].
`CN1CCc2nc(SCc3ccc(Cl)cc3)c(C#N)c(-c3cccs3)c2C1` gave LYP act 31, PLK1 inh -6, EphB4 antag -3, Plk1 PBD FP 26, LYP inh 2 -27 and HIV Rev-RRE inh 40*.
Cn1c(N)c(C#N)c2c(c1=S)CSC(C)(C)C2 was read as LYP act -6, PLK1 inh 8, EphB4 antag -11, Plk1 PBD FP 17, LYP inh 2 5 and HIV Rev-RRE inh 40*.
Screening COc1ccc(C2C=C(c3ccccc3)Nc3nc(CCCO)nn32)cc1 (stereo not drawn) returned LYP act 5, PLK1 inh -28, EphB4 antag -3, Plk1 PBD FP -27, LYP inh 2 -1 and HIV Rev-RRE inh 40*.
For COc1ccc(C(C)NC(=O)c2ccccc2)cc1 (stereo not drawn) the results were LYP act 10, PLK1 inh 6, EphB4 antag 16*, Plk1 PBD FP 26, LYP inh 2 -11 and HIV Rev-RRE inh 3.
Cc1ccc(Cn2c(=N)c(C(=O)NCc3ccco3)cc3c(=O)n4ccccc4nc32)cc1 was read as LYP act -28, PLK1 inh 4, EphB4 antag 3, Plk1 PBD FP -12, LYP inh 2 31* and HIV Rev-RRE inh 27.
For COc1ccc(C2C=C(c3cccs3)Nc3nc(CCCO)nn32)cc1 (stereo not drawn) the results were LYP act 4, PLK1 inh -5, EphB4 antag 0, Plk1 PBD FP 0, LYP inh 2 -6 and HIV Rev-RRE inh 129*[fluorescence artefact?].
`O=C(O)C(=O)/C(=C\c1cccc2ccccc12)c1ccc2ccccc2n1` gave LYP act -5, PLK1 inh -3, EphB4 antag 2, Plk1 PBD FP -14, LYP inh 2 7 and HIV Rev-RRE inh 89*[fluorescence artefact?].
For CC1=Nc2ccccc2/C1=C\c1nc(-c2ccc(C(F)(F)F)cc2)oc1O the results were LYP act -2, PLK1 inh -27, EphB4 antag 25*, Plk1 PBD FP -45, LYP inh 2 4 and HIV Rev-RRE inh 126*[fluorescence artefact?].
Cc1ccc(C2C(C#N)=C(N)SC(N)=C2C#N)o1 was read as LYP act 3, PLK1 inh -16, EphB4 antag 0, Plk1 PBD FP -14, LYP inh 2 -3 and HIV Rev-RRE inh 92*[fluorescence artefact?].
